35 molecules from ChEMBL document CHEMBL3352559, “Synthesis and pharmacological investigation of aralkyl diamine derivatives as potential triple reuptake inhibitors” (Eur J Med Chem, 2014) can be followed below.

Data set [1] deals with T1, Sodium-dependent serotonin transporter (Homo sapiens, UniProt P31645). Nature of the data set: Inhibition of [3H]-serotonin uptake in human SERT expressed in HEK293 cells by scintillation counting. It counts as cell-based.
Target sequence in this assay (P31645 whole entry): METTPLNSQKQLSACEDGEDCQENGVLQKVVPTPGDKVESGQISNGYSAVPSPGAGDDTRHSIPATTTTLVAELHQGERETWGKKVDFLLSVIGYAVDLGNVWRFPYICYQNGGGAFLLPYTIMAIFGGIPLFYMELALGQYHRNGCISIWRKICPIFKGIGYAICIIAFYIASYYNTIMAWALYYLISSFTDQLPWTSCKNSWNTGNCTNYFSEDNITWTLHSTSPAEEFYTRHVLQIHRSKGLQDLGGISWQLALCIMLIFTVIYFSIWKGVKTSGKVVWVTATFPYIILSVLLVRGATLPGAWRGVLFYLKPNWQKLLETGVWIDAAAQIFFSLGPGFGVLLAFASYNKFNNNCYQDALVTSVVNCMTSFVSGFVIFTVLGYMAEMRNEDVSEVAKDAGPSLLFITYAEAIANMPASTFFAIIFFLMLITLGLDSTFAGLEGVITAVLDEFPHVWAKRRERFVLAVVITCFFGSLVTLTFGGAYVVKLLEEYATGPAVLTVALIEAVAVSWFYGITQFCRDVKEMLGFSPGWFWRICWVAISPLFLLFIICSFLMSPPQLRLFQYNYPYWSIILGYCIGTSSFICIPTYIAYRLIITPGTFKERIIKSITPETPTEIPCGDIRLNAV
In data set [2] the target is T2, Sodium-dependent noradrenaline transporter (Homo sapiens, UniProt P23975). The data set is described as follows: Inhibition of [3H]-NE uptake in human norepinephrine transporter expressed in HEK293 cells by scintillation counting. It counts as cell-based.
The target in data set [3] is T3, Sodium-dependent dopamine transporter (Homo sapiens, UniProt Q01959). The data set is described as follows: Inhibition of [3H]-DA uptake in human dopamine transporter expressed in CHO cells at 10 uM by scintillation counting.
Data set [4] has as its target T3, Sodium-dependent dopamine transporter. Nature of the data set: Inhibition of [3H]-DA uptake in human dopamine transporter expressed in HEK293 cells by scintillation counting. It counts as cell-based.
The target of data set [5] is T1, Sodium-dependent serotonin transporter. Nature of the data set: Inhibition of [3H]-serotonin uptake in human SERT expressed in HEK293 cells at 10 uM by scintillation counting. The class given is cell-based.
Target sequence in this assay (P31645 whole entry, looked up): as the sequence (P31645 whole entry) above
Data set [6] deals with T2, Sodium-dependent noradrenaline transporter. The data set is described as follows: Inhibition of [3H]-NE uptake in human norepinephrine transporter expressed in HEK293 cells at 10 uM by scintillation counting. It counts as cell-based.
Data set [7] relates to Rattus norvegicus. The data set is described as follows: Antidepressant activity in po dosed rat assessed as reduction in immobility time by forced swimming test. It counts as functional, organism-based. In outline: (§1)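 Male rats dosed orally at 5, 10 or 20 mg/kg alongside vehicle and venlafaxine 30 mg/kg PO groups. 1 h post-dose, each rat placed in a glass cylinder (40 cm × 18 cm) holding 15 cm of 25 ± 1 °C water. Immobility time recorded over a 6 min trial; significant main effects followed by post hoc Fisher's test.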

In data set [8] the test system is Rattus norvegicus. The data set is described as follows: Antidepressant activity in rat assessed as reduction in immobility time at 5 mg/kg, po by forced swimming test relative to control. The class given is functional. In outline:
as §1

In data set [9] the test system is Rattus norvegicus. Nature of the data set: Antidepressant activity in rat assessed as reduction in immobility time at 10 mg/kg, po by forced swimming test relative to control. The class given is functional. In outline:
as §1

For data set [10], the system named is Rattus norvegicus. Nature of the data set: Antidepressant activity in rat assessed as reduction in immobility time at 20 mg/kg, po by forced swimming test relative to control. It counts as functional. In outline: as §1
Data set [11] deals with Rattus norvegicus. The data set is described as follows: Toxicity in rat assessed as effect on locomotion at 20 mg/kg, po after 60 mins by spontaneous locomotor test. The class given is organism-based. Further details: dose 20 mg/kg, route oral. The conditions noted are these: in vivo, 1 h. In outline:
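Rats dosed orally at 20 mg/kg, with vehicle and venlafaxine 30 mg/kg PO as controls; 60 min later placed singly in novel 40×40×50 cm cages under dim light with sound attenuation; activity recorded automatically in 5 min bins over 30 min; mean ± SEM.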

Data set [12] deals with Rattus norvegicus. The data set is described as follows: Toxicity in rat assessed as effect on locomotion at 30 mg/kg, po after 60 mins by spontaneous locomotor test. Conditions: in vivo, 1 h. The class given is organism-based. Set-up: dose 30 mg/kg, route oral. In outline:
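Rats were dosed PO. 60 min later each was placed alone in an unfamiliar 40 cm × 40 cm × 50 cm plastic cage under dim light and sound attenuation. Spontaneous activity was monitored automatically at 5 min intervals for up to 30 min. Results are mean ± SEM versus vehicle.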

Data set [13] has as its system Rattus norvegicus. Nature of the data set: Antidepressant activity in rat assessed as reduction in immobility time at 30 mg/kg, po by forced swimming test relative to control. It counts as functional. In outline:
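Male rats were dosed PO with vehicle or compound. After 1 h each rat was placed in a clear glass cylinder (40 cm tall × 18 cm diameter) holding water at 25 ± 1 °C, 15 cm deep. Immobility time was recorded over a 6 min trial and compared with vehicle. Significant main effects were followed by Fisher's post hoc test.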

The structures appear in SMILES notation.

T2 sequence (P23975 whole entry): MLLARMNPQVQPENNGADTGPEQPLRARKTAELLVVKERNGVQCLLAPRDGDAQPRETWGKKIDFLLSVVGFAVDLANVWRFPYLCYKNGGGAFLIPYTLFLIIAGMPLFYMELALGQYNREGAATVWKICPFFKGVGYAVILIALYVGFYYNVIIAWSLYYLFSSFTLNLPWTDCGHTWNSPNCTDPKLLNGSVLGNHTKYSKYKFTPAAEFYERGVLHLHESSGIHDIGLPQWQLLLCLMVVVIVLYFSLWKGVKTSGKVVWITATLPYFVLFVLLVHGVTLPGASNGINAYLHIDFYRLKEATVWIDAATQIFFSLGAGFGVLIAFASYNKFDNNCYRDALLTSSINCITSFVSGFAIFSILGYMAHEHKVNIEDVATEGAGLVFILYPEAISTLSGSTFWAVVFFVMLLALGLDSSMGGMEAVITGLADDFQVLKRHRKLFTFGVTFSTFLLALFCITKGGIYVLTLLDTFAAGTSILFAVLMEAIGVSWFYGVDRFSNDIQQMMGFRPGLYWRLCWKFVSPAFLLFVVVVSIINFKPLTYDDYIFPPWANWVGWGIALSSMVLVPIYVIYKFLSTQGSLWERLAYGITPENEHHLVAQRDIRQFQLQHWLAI
T3 sequence (Q01959 whole entry): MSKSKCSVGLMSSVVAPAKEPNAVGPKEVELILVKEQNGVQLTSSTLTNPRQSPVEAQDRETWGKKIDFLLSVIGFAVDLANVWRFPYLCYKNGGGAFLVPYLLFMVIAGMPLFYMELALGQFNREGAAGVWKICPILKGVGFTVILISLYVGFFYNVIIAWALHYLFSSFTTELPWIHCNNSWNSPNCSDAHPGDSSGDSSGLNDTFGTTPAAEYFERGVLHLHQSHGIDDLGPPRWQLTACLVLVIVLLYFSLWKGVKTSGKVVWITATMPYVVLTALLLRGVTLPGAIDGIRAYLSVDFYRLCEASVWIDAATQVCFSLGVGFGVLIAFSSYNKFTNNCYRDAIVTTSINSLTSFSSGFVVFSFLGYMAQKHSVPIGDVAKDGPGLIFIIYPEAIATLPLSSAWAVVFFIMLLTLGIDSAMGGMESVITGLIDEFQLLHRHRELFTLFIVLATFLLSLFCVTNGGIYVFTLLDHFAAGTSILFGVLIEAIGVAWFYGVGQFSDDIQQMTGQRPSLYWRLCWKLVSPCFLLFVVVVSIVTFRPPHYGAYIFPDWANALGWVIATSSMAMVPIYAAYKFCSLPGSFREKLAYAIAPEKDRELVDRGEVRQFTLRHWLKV

On to `CN(C)CCC(c1csc2ccccc12)N1CCOCC1` (centres undefined), for which the IC50 – broadly, the concentration needed to halve the response being measured – in data set [1] came to 1190 nM; in data set [2], 2540 nM. Further, the inhibition – broadly, the change of the read-out against control, counted positive when it falls – in data set [3] stood at 56.8%.
Consider `CCN(CC)CCC(c1ccc(Cl)c(Cl)c1)N1CCCC1` (centres undefined), for which the figures for the 50% inhibitory concentration (IC50) in data set [2] and in data set [4] were 136 nM and 363 nM, respectively. The molecule also showed an inhibition in data set [5] of 76.5%.
For `CN(C)CCC(c1ccc(F)cc1)N1CCCC1` (centres undefined), the inhibition in data set [5] came out at 70.2%; in [6] it was 68.9%; in [3] it was 46.6%.
As for `CN(C)CCC(c1ccc(Cl)c(Cl)c1)N1CCNCC1` (centres undefined), the figures for the IC50 in data set [1] and in [2] were 399 nM and 428 nM, respectively. The inhibition in [3] amounted to 80.1%.
In the case of `Clc1ccc(C(CCN2CCOCC2)N2CCOCC2)cc1Cl` (centres undefined), the values for the inhibition in [5], in data set [6] and in data set [3] were 73.8%, 4.9% and 54.4%, respectively.
For `CN(C)CCC(c1cc2ccccc2s1)N1CCOCC1` (centres undefined), the IC50 was 449 nM in data set [1] and 1460 nM in data set [2]. For the same molecule, the inhibition in data set [3] came out at 66.8%.
For `COc1ccc2cc(C(CCN(C)Cc3ccccc3)N3CCOCC3)ccc2c1Cl` (centres undefined), the values for the inhibition in data set [5], in data set [6] and in data set [3] were 47.3%, 49.5% and 2.5%, respectively.
In data set [2], `C1=C(Cc2ccccc2)CCN(CCC(c2csc3ccccc23)N2CCNCC2)C1` (centres undefined) gave an IC50 of 635 nM. The inhibition in data set [5] is 73.9%; in data set [3], 83.9%.
Molecule `CNCCC(c1ccc(F)cc1F)N1CCOCC1` (centres undefined) returned an IC50 in data set [2] of 328 nM. The inhibition in [5] was determined as 86.1%; in data set [3], 42%.
On to `CN(C)CCC(c1ccc(F)cc1)N1CCCCC1` (centres undefined), for which the inhibition was 62.7% in data set [5], 87.6% in data set [6] and 40.1% in [3].
As for `CN(C)CCC(c1ccc(C(F)(F)F)cc1)N1CCCC1` (centres undefined), the inhibition in [5] was found to be 57.6%; in data set [6], 77.4%; in data set [3] it was 37.1%.
In the case of `COc1ccc2cc(C(CCN3CC=C(Cc4ccccc4)CC3)N3CCCC3)ccc2c1Cl` (centres undefined), the inhibition in data set [5] came out at 79.9%; in data set [6], 73.5%; in data set [3] it was 79.5%.
As to `COc1ccc2cc(C(CCN(C)C)N3CCCC3)ccc2c1Cl` (centres undefined), the IC50 in data set [1] stood at 338 nM; in data set [2] it was 374 nM; in data set [4], 8190 nM.
Regarding `Clc1ccc(C(CCN2CCOCC2)N2CCCC2)cc1Cl` (centres undefined), the IC50 in [1] turned out to be 389 nM; in data set [2] it was 68.9 nM; in data set [4] it was 238 nM. In data set [7], the inhibition entry is “Dose-dependent effect”. The inhibition in vivo (commonly how much of the control response was suppressed) at 5 mg/kg in data set [8] stood at 12%. Also, the inhibition in vivo at 10 mg/kg in data set [9] is 17%. Also, the inhibition in vivo at 20 mg/kg in data set [10] is 34%. In addition, the Activity entry in data set [11] was “Non-toxic”.
`C1=C(Cc2ccccc2)CCN(CCC(c2csc3ccccc23)N2CCOCC2)C1` (centres undefined) displayed an IC50 in data set [4] of 852 nM. Further, the inhibition in data set [5] turned out to be 65.4%; in data set [6], 79.1%.
In the case of `CN(C)CCC(c1csc2ccccc12)N1CCCC1` (centres undefined), the concentration for half-maximal inhibition (IC50) in data set [1] is 425 nM; in data set [2], 250 nM; in data set [4], 986 nM.
For `CC1CCCN(C(CCN2CCOCC2)c2ccc(Cl)c(Cl)c2)C1` (centres undefined), the inhibition in data set [5] was found to be 30.5%; in data set [6] it was 35.3%; in data set [3] it was 54.3%.
Take `CN(CCC(c1cc2ccccc2s1)N1CCOCC1)Cc1ccccc1` (centres undefined): the values for the inhibition in data set [5], in [6] and in data set [3] were 30.3%, 37.8% and 41.9%, respectively.
The like results for `Cc1ccc(C(CCN(C)C)N2CCOCC2)cc1` (centres undefined) were, in that order, 39.2%, 40.4% and 25.8%.
As to `CN(CCC(c1ccc(Cl)c(Cl)c1)N1CCOCC1)Cc1ccccc1` (centres undefined), the figures for the inhibition in data set [5], in [6] and in [3] were 35.6%, 50.6% and 3.4%, respectively.
For the molecule `CN(C)CCC(c1ccc(Cl)c(Cl)c1)N1CCCC1` (centres undefined), the IC50 in [1] was 501 nM; in data set [2], 206 nM; in data set [4], 357 nM. Moreover, in [7], the inhibition entry is “Dose-dependent effect”. For the same molecule, the inhibition in vivo at 5 mg/kg in data set [8] came out at 18%. Moreover, the inhibition in vivo at 10 mg/kg in data set [9] turned out to be 25%. Besides, the inhibition in vivo at 20 mg/kg in data set [10] turned out to be 36%. Also, the Activity entry in data set [11] is “Non-toxic”.
On to `CN(C)CCC(c1ccc(Cl)cc1)N1CCOCC1` (centres undefined), for which the inhibition is 58.5% in [5], 52.5% in [6] and 35.7% in data set [3].
Regarding `CN(C)CCC(c1ccc(F)cc1F)N1CCOCC1` (centres undefined), the inhibition stood at 55.6% in data set [5], 19.4% in data set [6] and 50.7% in [3].
On to `CN(C)CCC(c1cc2ccccc2s1)N1CCCC1` (centres undefined), for which the half-inhibitory concentration (IC50) turned out to be 401 nM in [1], 495 nM in [2] and 863 nM in [4].
`C1=C(Cc2ccccc2)CCN(CCC(c2csc3ccccc23)N2CCCC2)C1` (centres undefined): the IC50 in [1] stood at 621 nM; in data set [2] it was 157 nM; in data set [4] it was 325 nM.
In the case of `Clc1ccc(C(CCN2CCCCC2)N2CCOCC2)cc1Cl` (centres undefined), the inhibition amounted to 59.9% in data set [5], 74% in data set [6] and 68.1% in [3].
For `CN(C)CCC(c1ccc(F)cc1)N1CCOCC1` (centres undefined) the same measures were 50.7%, 74.2% and 6.4%.
As for `CN(C)CCC(c1ccc(C(F)(F)F)cc1)N1CCOCC1` (centres undefined), the inhibition in data set [5] is 46.2%; in data set [6], 83.2%; in data set [3], 8.5%.
Regarding `COc1ccc(C(CN(C)C)C2(O)CCCCC2)cc1` (centres undefined) [VENLAFAXINE], in data set [12], the Activity result is listed as “Toxic”. Moreover, the inhibition in vivo at 30 mg/kg in data set [13] is 14%.
For `Clc1ccc(C(CCN2CC=C(Cc3ccccc3)CC2)N2CCCC2)cc1Cl` (centres undefined), the IC50 in [2] worked out at 426 nM; in [4], 291 nM. This molecule came in with an inhibition in data set [5] of 79.1%.
As for `CCOC(=O)C1CCCN(C(CCN2CCOCC2)c2ccc(Cl)c(Cl)c2)C1` (centres undefined), the inhibition in data set [5] was 34.9%; in [6], 19%; in data set [3], 36.6%.
For `CN(C)CCC(c1ccc(Cl)c(Cl)c1)N1CCCCC1` (centres undefined), the IC50 came to 546 nM in data set [1], 634 nM in [2] and 602 nM in data set [4].
`C1=C(Cc2ccccc2)CCN(CCC(c2csc3ccccc23)N2CCCCC2)C1` (centres undefined) yielded an IC50 in [1] of 905 nM. In addition, the inhibition in [6] worked out at 52.7%; in data set [3], 77.4%.
On to `COc1ccc(C(CCN(C)C)N2CCOCC2)cc1` (centres undefined), for which the inhibition in [5] came to 25.9%; in data set [6], 29.3%; in data set [3], 22.9%.
Take `CN(CCC(c1ccc(F)cc1F)N1CCOCC1)Cc1ccccc1` (centres undefined): the figures for the inhibition in data set [5], in data set [6] and in data set [3] were 24.1%, 5.3% and 46.2%, respectively.
